Experimental data from different studies.
Lines come from different studies, so protocols differ.
CYP1A2: Cytochrome P450 1A2 (CYP1A2, Homo sapiens, UniProt P05177)

For `COc1ccc2c(c1)CN(C(=O)CCN1CCC(Cc3ccccc3)CC1)CC[S@@+]2[O-]`, the Vd was 86.7 L (male human, plasma; intravenous, 0.15 mg/kg, healthy volunteers).
With `O=C1C(=O)c2cccnc2-c2ncccc21.O=C1C(=O)c2cccnc2-c2ncccc21.O=C1C(=O)c2cccnc2-c2ncccc21.[Cu+2].[O-][Cl+3]([O-])([O-])[O-].[O-][Cl+3]([O-])([O-])[O-]` the CC50 was greater than 200 µM (Vero; cell growth or viability, MTT; 72 h).
For `CC(=O)O[C@H]1[C@H](O[C@H]2CC[C@]34C[C@]35CC[C@]3(C)[C@@H]([C@@]6(C)CC[C@@H](C(C)(C)O)O6)[C@@H](O)C[C@@]3(C)[C@@H]5C[C@H](O[C@@H]3O[C@H](CO)[C@@H](O)[C@H](O)[C@H]3O)[C@H]4C2(C)C)OC[C@@H](O)[C@@H]1O`, the IC50 was greater than 200 µM (CYP1A2; enzyme activity, inhibitor; human, liver microsomes).
The Cmax of `CN(C)C(=O)c1cc2cnc(Nc3ccc(-c4ccc5c(=O)cc(N6CCOCC6)oc5c4)cc3)nc2n1C1CCCC1.Cl` is reported as 3300 ng/mL (BALB/c mouse, plasma; oral, 20 mg/kg).
`NS(=O)(=O)c1ccc(-c2ccc(Nc3ccc(F)c(Cl)c3)cc2)cc1` has a viability of 75% (BHK-21; cell growth or viability, MTT; 100 µM).
For `CC[C@H](C)[C@@H]([C@@H](CC(=O)N1CCC[C@H]1[C@H](OC)[C@@H](C)C(=O)N[C@@H](Cc1ccccc1)C(=O)NCCCO)OC)N(C)C(=O)[C@@H](NC(=O)[C@H](C(C)C)N(C)C)C(C)C`, the IC50 was 43.6 µM (Cytochrome P450 3A4 (CYP3A4, Homo sapiens, UniProt P08684); enzyme activity, inhibitor; human, liver microsomes).
With `NS(=O)(=O)c1ccc(-c2ccc(Nc3ccncc3)cc2)cc1` the viability was 76% (BHK-21; cell growth or viability, MTT; 100 µM).
`C#CCC(Cc1cnc2nc(N)nc(N)c2n1)c1ccc(C(=O)N[C@@H](CCC(=O)O)C(=O)O)cc1` (some centres unmarked) has a CC50 of 104 µM (BHK-21; cell growth or viability, CCK-8; 48 h).
`C[C@@H](Oc1ccc(S(C)(=O)=O)cc1C(=O)N1C[C@@H]2C[C@]2(c2cc(C(F)(F)F)on2)C1)C(F)(F)F` has a Vd/F of 273 L (human, plasma; oral, 10 mg, single dose, fasted).
`CC(=O)O[C@@H]1[C@@H](O)[C@H](O[C@H]2CC[C@]34C[C@]35CC[C@]3(C)[C@@H]([C@@]6(C)CC[C@@H](C(C)(C)O)O6)[C@@H](O)C[C@@]3(C)[C@@H]5C[C@H](O[C@@H]3O[C@H](CO)[C@@H](O)[C@H](O)[C@H]3O)[C@H]4C2(C)C)OC[C@H]1O` has an IC50 of greater than 200 µM (CYP1A2; enzyme activity, inhibitor; human, liver microsomes).
With `CCCSc1ccc2nc(NC(=O)OC)[nH]c2c1` the CC50 was greater than 200 µM (Vero; cell growth or viability, MTT; 72 h).
With `OC[C@H]1O[C@@H](c2cc(Cc3ccc(C4CC4)cc3)c(Cl)c3c2CCO3)[C@H](O)[C@@H](O)[C@@H]1O` the Vd/F was 167 L (human, plasma; oral, 0.3 mg, single dose, fasted).
The CC50 of `COC(=O)N[C@H](C(=O)N1CCC[C@H]1c1nc(-c2ccc3c(c2)O[C@@H](c2ccccc2)n2c-3cc3cc(-c4c[nH]c([C@@H]5CCCN5C(=O)[C@@H](NC(=O)OC)C(C)C)n4)ccc32)c[nH]1)C(C)C` is reported as greater than 600 µM (BHK-21; cell growth or viability, CCK-8; 48 h).
`N#Cc1cccc(-c2ccc3ncc(-c4cc(F)cc(F)c4)c(N4CCC(N)CC4)c3c2)c1O` gave a Vd/F of 300 L (human, plasma; oral, 20 mg, single dose).
